Measurements reported in ChEMBL document CHEMBL4689842, “EUbOPEN Chemogenomics Library wave 1” (2021).

Tested on: U2OS
Assay: Multiplex assay against U2OS
Format: toxicity, cell-based
Conditions: human
Procedure, shortened: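 Live cells were stained at seeding with Hoechst33342, BioTracker Green Microtubule Cytoskeleton Dye, MitoTracker Red and Annexin V Alexa Fluor 680, then imaged on a CQ1 microscope at 37°C and 5% CO2 after compound addition. CellPathfinder machine-learning gating split cells into Hoechst high-intensity objects or normal cells. Normal cells were split into healthy, pyknosed or fragmented nuclei, and pyknosed cells into mitotic or apoptotic. Tubulin, mitochondrial-mass and membrane-permeability phenotypes are per cents of healthy-nucleus cells.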

[1] = 12 h, 1 µM, compound concentration 1 uM, replicate 1
[2] = 12 h, 1 µM, compound concentration 1 uM, replicate 2
[3] = 12 h, 10 µM, compound concentration 10 uM, replicate 1
[4] = 12 h, 10 µM, compound concentration 10 uM, replicate 2
[5] = 24 h, 1 µM, compound concentration 1 uM, replicate 1
[6] = 24 h, 1 µM, compound concentration 1 uM, replicate 2
[7] = 24 h, 10 µM, compound concentration 10 uM, replicate 1
[8] = 24 h, 10 µM, compound concentration 10 uM, replicate 2
[9] = 48 h, 1 µM, compound concentration 1 uM, replicate 1
[10] = 48 h, 1 µM, compound concentration 1 uM, replicate 2
[11] = 48 h, 10 µM, compound concentration 10 uM, replicate 1
[12] = 48 h, 10 µM, compound concentration 10 uM, replicate 2

With `Cl.N#Cc1ccc2[nH]cc(CCCCN3CCN(c4ccc5oc(C(N)=O)cc5c4)CC3)c2c1` [VILAZODONE HYDROCHLORIDE] the “Population Apoptotic (%)” value [1] was 42%, the “Population Fragmented Nuclei (%)” value [1] was 17% and the “Population Healthy Nuclei (%)” value [1] was 65%. For the same molecule, the “Population Hoechst High Intensity Objects (%)” value [1] was 9%, the “Population Membrane Permeable-Phenotype (%)” value [1] was 4% and the “Population Mitochondria Different-Phenotype (%)” value [1] was 28%. The “Population Mitotic Cells (%)” value [1] was 57%, the “Population Normal (%)” value [1] was 90% and the “Population Pyknosed Nuclei (%)” value [1] was 17%. For the same molecule, the “Population Tubulin-Different-Phenotype (%)” value [1] was 29%, the “Total Cell Count” value [1] was 129 and the “Population Apoptotic (%)” value [2] was 27%. The “Population Fragmented Nuclei (%)” value [2] was 14%, the “Population Healthy Nuclei (%)” value [2] was 70% and the “Population Hoechst High Intensity Objects (%)” value [2] was 2%. For the same molecule, the “Population Membrane Permeable-Phenotype (%)” value [2] was 6%, the “Population Mitochondria Different-Phenotype (%)” value [2] was 30% and the “Population Mitotic Cells (%)” value [2] was 72%. The “Population Normal (%)” value [2] was 97%, the “Population Pyknosed Nuclei (%)” value [2] was 15% and the “Population Tubulin-Different-Phenotype (%)” value [2] was 18%. The “Total Cell Count” value [2] was 50, the “Population Apoptotic (%)” value [3] was 39% and the “Population Fragmented Nuclei (%)” value [3] was 29%. The “Population Healthy Nuclei (%)” value [3] was 12%, the “Population Hoechst High Intensity Objects (%)” value [3] was 18% and the “Population Membrane Permeable-Phenotype (%)” value [3] was 42%. For the same molecule, the “Population Mitochondria Different-Phenotype (%)” value [3] was 89%, the “Population Mitotic Cells (%)” value [3] was 60% and the “Population Normal (%)” value [3] was 81%. The “Population Pyknosed Nuclei (%)” value [3] was 58%, the “Population Tubulin-Different-Phenotype (%)” value [3] was 100% and the “Total Cell Count” value [3] was 120. The “Population Apoptotic (%)” value [4] was 67%, the “Population Fragmented Nuclei (%)” value [4] was 20% and the “Population Healthy Nuclei (%)” value [4] was 14%. For the same molecule, the “Population Hoechst High Intensity Objects (%)” value [4] was 10%, the “Population Membrane Permeable-Phenotype (%)” value [4] was 38% and the “Population Mitochondria Different-Phenotype (%)” value [4] was 46%. For the same molecule, the “Population Mitotic Cells (%)” value [4] was 32%, the “Population Normal (%)” value [4] was 89% and the “Population Pyknosed Nuclei (%)” value [4] was 64%. The “Population Tubulin-Different-Phenotype (%)” value [4] was 92%, the “Total Cell Count” value [4] was 72 and the “Population Apoptotic (%)” value [5] was 56%. The “Population Fragmented Nuclei (%)” value [5] was 16%, the “Population Healthy Nuclei (%)” value [5] was 71% and the “Population Hoechst High Intensity Objects (%)” value [5] was 7%. The “Population Membrane Permeable-Phenotype (%)” value [5] was 2%, the “Population Mitochondria Different-Phenotype (%)” value [5] was 26% and the “Population Mitotic Cells (%)” value [5] was 43%. The “Population Normal (%)” value [5] was 92%, the “Population Pyknosed Nuclei (%)” value [5] was 12% and the “Population Tubulin-Different-Phenotype (%)” value [5] was 21%. For the same molecule, the “Total Cell Count” value [5] was 120, the “Population Apoptotic (%)” value [6] was 60% and the “Population Fragmented Nuclei (%)” value [6] was 15%. The “Population Healthy Nuclei (%)” value [6] was 78%, the “Population Hoechst High Intensity Objects (%)” value [6] was 1% and the “Population Membrane Permeable-Phenotype (%)” value [6] was 3%. For the same molecule, the “Population Mitochondria Different-Phenotype (%)” value [6] was 19%, the “Population Mitotic Cells (%)” value [6] was 40% and the “Population Normal (%)” value [6] was 98%. For the same molecule, the “Population Pyknosed Nuclei (%)” value [6] was 6%, the “Population Tubulin-Different-Phenotype (%)” value [6] was 18% and the “Total Cell Count” value [6] was 54. The “Population Apoptotic (%)” value [7] was 61%, the “Population Fragmented Nuclei (%)” value [7] was 26% and the “Population Membrane Permeable-Phenotype (%)” value [7] was 53%. For the same molecule, the “Population Mitochondria Different-Phenotype (%)” value [7] was 86%, the “Population Mitotic Cells (%)” value [7] was 38% and the “Population Pyknosed Nuclei (%)” value [7] was 64%. The “Population Tubulin-Different-Phenotype (%)” value [7] was 93%, the “Total Cell Count” value [7] was 135 and the “Population Apoptotic (%)” value [8] was 75%. For the same molecule, the “Population Fragmented Nuclei (%)” value [8] was 31%, the “Population Healthy Nuclei (%)” value [8] was 9% and the “Population Hoechst High Intensity Objects (%)” value [8] was 18%. The “Population Membrane Permeable-Phenotype (%)” value [8] was 30%, the “Population Mitochondria Different-Phenotype (%)” value [8] was 90% and the “Population Mitotic Cells (%)” value [8] was 24%. For the same molecule, the “Population Normal (%)” value [8] was 81%, the “Population Pyknosed Nuclei (%)” value [8] was 59% and the “Population Tubulin-Different-Phenotype (%)” value [8] was 90%. For the same molecule, the “Total Cell Count” value [8] was 79, the “Population Apoptotic (%)” value [9] was 38% and the “Population Fragmented Nuclei (%)” value [9] was 10%. For the same molecule, the “Population Healthy Nuclei (%)” value [9] was 76%, the “Population Hoechst High Intensity Objects (%)” value [9] was 6% and the “Population Membrane Permeable-Phenotype (%)” value [9] was 8%. For the same molecule, the “Population Mitochondria Different-Phenotype (%)” value [9] was 10%, the “Population Mitotic Cells (%)” value [9] was 61% and the “Population Normal (%)” value [9] was 93%. For the same molecule, the “Population Pyknosed Nuclei (%)” value [9] was 12%, the “Population Tubulin-Different-Phenotype (%)” value [9] was 16% and the “Total Cell Count” value [9] was 121. For the same molecule, the “Population Apoptotic (%)” value [10] was 40%, the “Population Fragmented Nuclei (%)” value [10] was 12% and the “Population Healthy Nuclei (%)” value [10] was 82%. For the same molecule, the “Population Hoechst High Intensity Objects (%)” value [10] was 2%, the “Population Membrane Permeable-Phenotype (%)” value [10] was 9% and the “Population Mitochondria Different-Phenotype (%)” value [10] was 9%. The “Population Mitotic Cells (%)” value [10] was 60%, the “Population Normal (%)” value [10] was 97% and the “Population Pyknosed Nuclei (%)” value [10] was 4%. The “Population Tubulin-Different-Phenotype (%)” value [10] was 11%, the “Total Cell Count” value [10] was 49 and the “Population Apoptotic (%)” value [11] was 91%. The “Population Fragmented Nuclei (%)” value [11] was 35%, the “Population Healthy Nuclei (%)” value [11] was 7% and the “Population Hoechst High Intensity Objects (%)” value [11] was 21%. For the same molecule, the “Population Membrane Permeable-Phenotype (%)” value [11] was 87%, the “Population Mitochondria Different-Phenotype (%)” value [11] was 100% and the “Population Mitotic Cells (%)” value [11] was 8%. For the same molecule, the “Population Normal (%)” value [11] was 78%, the “Population Pyknosed Nuclei (%)” value [11] was 56% and the “Population Tubulin-Different-Phenotype (%)” value [11] was 100%. The “Total Cell Count” value [11] was 174, the “Population Apoptotic (%)” value [12] was 89% and the “Population Fragmented Nuclei (%)” value [12] was 25%. For the same molecule, the “Population Healthy Nuclei (%)” value [12] was 5%, the “Population Hoechst High Intensity Objects (%)” value [12] was 25% and the “Population Membrane Permeable-Phenotype (%)” value [12] was 75%. For the same molecule, the “Population Mitotic Cells (%)” value [12] was 10%, the “Population Normal (%)” value [12] was 74% and the “Population Pyknosed Nuclei (%)” value [12] was 68%. For the same molecule, the “Total Cell Count” value [12] was 120.
